Tests used:
[1] = species: Rattus norvegicus; experiment: Alpha-1/Alpha-2-agonistic activity by measuring their efficacy in pithed rat based on noradrenaline; assay type: functional
How it was run: (§1)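 Pithed rats with jugular vein catheter for iv dosing and carotid catheter for arterial pressure, about 15 min equilibration. Single increasing iv doses are given and the rise in diastolic pressure is read to build a dose-response curve. pD2 is taken from that curve; efficacy is relative to noradrenaline. n = 3.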

[2] = species: Rattus norvegicus; experiment: Change in blood pressure was reported in pithed rat; assay type: functional; how it was run: as §1
[3] = species: Rattus norvegicus; experiment: Alpha-1/Alpha-2-agonistic activity by measuring their potency in pithed rat based on noradrenaline; assay type: functional; how it was run: as §1
[4] = target: T1, Adrenergic receptor alpha-1 (Homo sapiens) (UniProt P35348+P25100+P35368); experiment: alpha-1-adrenergic activity by measuring their potency in rabbit ear artery based on noradrenaline; assay type: functional, tissue-based; details: Oryctolagus cuniculus, target entry is the homologue from another species
How it was run: (§2)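 Isolated rabbit ear artery segment, circular smooth muscle tension measured isometrically; cocaine blocks neuronal uptake, rauwolscine blocks α2-receptors. Cumulative noradrenaline curve (10^-10–10^-5 M) sets the maximum, then after washout a cumulative curve for the test drug. pD2 = −log molar concentration giving 50% of NA maximum; efficacy = drug maximum relative to NA. n = 3-5.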

[5] = target: T1, Adrenergic receptor alpha-1 (Homo sapiens); experiment: Alpha-1-adrenergic activity as efficacy in rabbit ear artery relative to noradrenaline; assay type: functional, tissue-based; details: Oryctolagus cuniculus, target entry is the homologue from another species; how it was run: as §2
[6] = species: Rattus norvegicus; experiment: Alpha-1/alpha-2-agonistic activity by measuring their efficacy in pithed rat based on noradrenaline; assay type: functional; how it was run: as §1
[7] = species: Rattus norvegicus; experiment: alpha-1/alpha-2-agonistic activity by measuring their potency in pithed rat based on noradrenaline; assay type: functional; how it was run: as §1
[8] = target: T1, Adrenergic receptor alpha-1 (Homo sapiens); experiment: Alpha-1-adrenergic activity as potency in rabbit ear artery compared to noradrenaline; assay type: functional, tissue-based; details: Oryctolagus cuniculus, target entry is the homologue from another species; how it was run: as §2
[9] = species: Rattus norvegicus; experiment: Alpha-1/alpha-2-agonistic activity by measuring their potency in pithed rat based on noradrenaline; assay type: functional; how it was run: as §1
[10] = species: Rattus norvegicus; experiment: alpha-1/alpha-2-agonistic activity by measuring their efficacy in pithed rat based on noradrenaline; assay type: functional; how it was run: as §1
[11] = target: T1, Adrenergic receptor alpha-1 (Homo sapiens); details: Oryctolagus cuniculus; Artery
[12] = target: T1, Adrenergic receptor alpha-1 (Homo sapiens); details: Oryctolagus cuniculus; Artery; remark: listed apart in the source
[13] = target: T1, Adrenergic receptor alpha-1 (Homo sapiens); experiment: alpha-1-adrenergic activity by measuring their efficacy in rabbit ear artery based on noradrenaline; assay type: functional, tissue-based; details: Oryctolagus cuniculus, target entry is the homologue from another species; how it was run: as §2

| Structure (SMILES) | E [1] | Increase in blood pressure (P/R) [2] [%] | pD2 [3] | E [5] | pD2 [8] | also measured |
| --- | --- | --- | --- | --- | --- | --- |
| CCSc1ccc(OC)c2c1CC1CCCN(C)C1C2 (stereo in doubt) [listing 1 of 2 here] | 18 | -25 | 6.12 | – | – | – |
| CCSc1ccc(OC)c2c1CC1OCCN(C)C1C2 (centres undefined) | – | -80 | – | 95 | – | pD2 [4]: 8.2; E [6]: 86; pD2 [7]: 6.48 |
| CCSc1ccc(OC)c2c1CC1CCCN(C)C1C2 (stereo in doubt; 31) [listing 1 of 2 here] | – | – | – | 97 | 6.46 | – |
| COc1ccc(SC)c2c1CC1C(C2)OC(C)CN1C (centres undefined) | – | – | – | 67 | – | pD2 [4]: 5.83; pD2 [7]: <4 |
| COc1ccc(Cl)c2c1CC1C(C2)OCCN1C (centres undefined) | 40 | -5 | – | 89 | 5.97 | pD2 [9]: 5.89 |
| CCCN1CCOC2Cc3c(SC)ccc(OC)c3CC21 (centres undefined) | 38 | -76 | 6.18 | 98 | 6.78 | – |
| COc1ccc(SC)c2c1C[C@H]1[C@@H](C2)OCCN1C (stereo in doubt; 14) [listing 1 of 2 here] | – | -79 | – | – | – | E [10]: 76; pD2 [7]: 6.74 |
| CCC1CN(C)C2Cc3c(OC)ccc(SC)c3CC2O1 (centres undefined) | 20 | 0 | 6.1 | 42 | 5.35 | – |
| NC[C@H](O)c1ccc(O)c(O)c1 | – | – | – | – | – | PD2 [11]: 7.7; E [12]: 100 |
| COc1ccc(SC)c2c1C[C@H]1[C@@H](C2)OCCN1C (stereo in doubt; 15) [listing 1 of 2 here] | 23 | -40 | 6.19 | – | – | – |
| CCSc1ccc(OC)c2c1CC1CCCN(C)C1C2 (stereo in doubt; 31) [listing 2 of 2 here] | 80 | -93 | 6.68 | – | – | – |
| CCN1CCOC2Cc3c(SC)ccc(OC)c3CC21 (centres undefined) | 79 | -84 | 6.84 | 98 | 7.42 | – |
| CCN1CC(C)OC2Cc3c(SC)ccc(OC)c3CC21 (centres undefined) | 29 | -34 | 6.45 | 93 | 6.47 | – |
| COc1ccc(SC)c2c1CC1C(CCCN1C)C2 (stereo in doubt; 33) [listing 1 of 2 here] | – | – | – | 109 | 8.4 | – |
| COc1ccc([N+](=O)[O-])c2c1CC1C(C2)OCCN1C (centres undefined) | – | -22 | – | 85 | – | pD2 [4]: 5.45; E [6]: 17; pD2 [7]: 6 |
| CCSc1ccc(OC)c2c1CC1CCCN(C)C1C2 (stereo in doubt) [listing 2 of 2 here] | – | – | – | – | < 4 | – |
| COc1ccc(SC)c2c1CC1C(CCCN1C)C2 (stereo in doubt; cis) [listing 1 of 2 here] | – | – | – | – | < 4 | – |
| COc1ccc(SC)c2c1CC1C(CCCN1C)C2 (stereo in doubt; cis) [listing 2 of 2 here] | – | – | <4 | – | – | – |
| COc1ccc(SC)c2c1CC1C(CCCN1C)C2 (stereo in doubt; 33) [listing 2 of 2 here] | 85 | -87 | 7.36 | – | – | – |
| COc1ccc(SC)c2c1C[C@H]1[C@@H](C2)OCCN1C (stereo in doubt; 14) [listing 2 of 2 here] | – | – | – | – | – | pD2 [4]: 7.5; E [13]: 110 |
| COc1ccc(SC)c2c1C[C@H]1[C@@H](C2)OCCN1C (stereo in doubt; 15) [listing 2 of 2 here] | – | – | – | 100 | 5.4 | – |
| COc1ccc(SC)c2c1CC1C(CCCN1C)C2 (stereo in doubt; trans) | 72 | -79 | 6.92 | – | – | – |
| COc1ccc(SC)c2c1C[C@@H](N)CC2 | 73 | -94 | 7.92 | 98 | 7.48 | – |
